# Bioassay records from PubChem.
# In the library only some 2.4% were active in any assay of this set; here they are far more common.
# DNMT1 inh: inhibitors of human DNMT1. P26358. DNMT1 molecular beacon, Hinp1I cleavage, fluorescence. inhibition (reported as % activation of signal), % at 10 µM. 0.83% of 360,000 active. AID 588458; in the data active = inhibition above about 50%
# NadD block: NadD (S. aureus) enzyme inhibition. purified NadD enzyme, colorimetric absorbance read-out. 0.78% of 360,000 active. inhibition, % at 20 µM. AID 602399; in the data active = inhibition above about 26%
# LMPTP block: blocks human LMPTP phosphatase; 0.22% of 360,000 active; AID 651560; P24666; inhibition, % at 20 µM; recombinant LMPTP-A, OMFP fluorogenic substrate, fluorescence intensity;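 active = compounds that cut the enzyme signal by at least half of the control window in the single-dose screen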
# Target sequence (P24666 whole entry, looked up): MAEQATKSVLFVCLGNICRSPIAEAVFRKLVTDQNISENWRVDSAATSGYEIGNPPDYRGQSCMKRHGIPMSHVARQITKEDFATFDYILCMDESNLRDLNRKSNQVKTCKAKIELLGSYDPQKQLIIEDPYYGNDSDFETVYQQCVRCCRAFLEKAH
#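 Assay system: LMPTP-A phosphatase enzyme | Input: 0.625 nM enzyme | Also added: Fluorogenic phosphatase substrate OMFP at 400 µM final | Compound dosing: One test concentration per compound, 20 µM, with 3% DMSO overall | Schedule: 50 min enzyme reaction at room temperature, protected from light | Signal: Fluorescence intensity | Benchmarks: no-enzyme and uninhibited controls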
# STEP inh: inhibitors of human striatal-enriched phosphatase STEP | P54829 | recombinant STEP, OMFP fluorogenic substrate, fluorescence | inhibition, % at 20 µM | 0.25% of 360,000 active | AID 588621;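 active = inhibition at 20 µM, scaled per plate between control wells, above about 37%, limit read from the data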
#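 Material: STEP (striatal-enriched tyrosine phosphatase) enzyme, cell-free | Medium: 50 mM Bis-Tris pH 6.0 with 2.5 mM DTT and 0.005% Tween 20 | Read-out: Percent inhibition scaled to no-enzyme and uninhibited-enzyme controls, plate-pattern corrected | Signal: Fluorescence read at 480 nm ex / 540 nm em | Times: 20 min reaction, room temperature, in the dark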
# Scp1 inh: blocks human Scp-1 phosphatase activity. Q9GZU7. 0.88% of 340,000 active. inhibition, % at 20 µM. Recombinant Scp1, phosphopeptide, malachite green phosphate absorbance. AID 493091;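 active = inhibition above about 50% at 20 µM, limit read from the data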
# Target sequence (Q9GZU7 76-261 limits assumed): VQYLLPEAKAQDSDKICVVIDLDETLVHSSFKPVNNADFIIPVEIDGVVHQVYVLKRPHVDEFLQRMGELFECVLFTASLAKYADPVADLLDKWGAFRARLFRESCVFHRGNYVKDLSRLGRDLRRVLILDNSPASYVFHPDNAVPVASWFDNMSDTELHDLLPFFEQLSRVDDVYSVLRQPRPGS
#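 Test system – truncated SCP-1 phosphatase (76-261aa) · Reagent – Phosphorylated 17-residue peptide substrate · Incubation – 45 min room-temperature reaction, 5 min colour, 30 min stabiliser · Detection – colorimetric phosphate reagent with accelerator and stabiliser, absorbance at 630 nm · Measure – % inhibition at 20 µM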
# SUMO1-SIM PPI: modulators of human SUMO1-mediated protein-protein interactions; SUMO1 binding to a labelled peptide, TR-FRET, 1 h; inhibition, % at 20 µM; 0.33% of 360,000 active; in the data active = inhibition above about 37%
# Target sequence (P63165 whole entry, looked up): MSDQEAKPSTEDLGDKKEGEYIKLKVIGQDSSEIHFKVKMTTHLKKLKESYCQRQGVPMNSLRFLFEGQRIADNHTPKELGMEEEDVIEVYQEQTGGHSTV
# Hits are given with their value; i = inactive; nt = no result given.
SMILES,DNMT1 inh,NadD block,LMPTP block,STEP inh,Scp1 inh,SUMO1-SIM PPI
COc1ccc(C(=O)NCCNc2nc3ccc(C)cc3cc2C#N)cc1OC,i,i,i,i,i,i
CCN(CC(=O)N1CCN(Cc2ccccc2)CC1)S(=O)(=O)c1ccc(F)cc1,i,i,i,i,i,i
COc1cc(C(=O)NCC(=O)N/N=C\C(C)=C/c2ccccc2)cc(OC)c1OC,i,i,i,i,i,i
O=c1c2c(-c3ccccc3)csc2nc2c3ccccc3c(NCCN3CCOCC3)nn12,i,i,i,i,i,64.2
CCCNC(=O)COCc1cc(-c2ccc3c(c2)OCO3)on1,i,i,i,i,i,i
Cc1ccc(NC(=O)c2ccc(NCC3CCCO3)c([N+](=O)[O-])c2)cc1Cl (centres undefined),i,i,i,i,i,i
CCOC(=O)C1=C(c2ccccc2)NC(=O)NC1c1cc(OC)c(O)c([N+](=O)[O-])c1 (centres undefined),i,i,i,i,i,i
O=C(NN1C(=O)CSC1=S)c1cccnc1,i,i,i,i,i,59.7
CC(C)COC(=O)N1CCCC1C(=O)O (centres undefined),i,i,i,i,i,i
COc1ccc(CCn2c(=N)c(C(=O)NCc3ccco3)cc3c(=O)n4ccccc4nc32)cc1OC,i,i,i,i,i,51
CC(CNC(=O)c1cccs1)c1ccc([N+](=O)[O-])cc1 (centres undefined),i,i,i,i,i,56
CCN(CC)c1ccc(/C=N/NC(=O)Cc2nnc(NC(=O)Nc3ccccc3)s2)cc1,50,48,i,i,i,i
O=c1[nH]c(=S)[nH]c2c1C(c1ccc(Br)cc1)c1c([nH]c(=S)[nH]c1=O)O2,67,i,68,92,97,115
C=CCOc1ccccc1/C=c1\sc2nc(=O)c(C)nn2c1=O,53,i,i,i,i,i
Oc1ccc(N=Cc2ccc(OCc3ccccc3)cc2)cc1,i,i,i,i,i,63
COc1cccc(Cn2c(N)c(C#N)c3nc4ccccc4nc32)c1OC,i,i,i,i,i,40
CC(=O)c1ccc(NC(=O)c2ccc3nc(-c4ccco4)c(-c4ccco4)nc3c2)cc1,123,93,86,89,83,96
Cc1occc1-c1nnc(SCC(=O)c2c(N)n(C3CC3)c(=O)[nH]c2=O)n1C,i,i,i,i,i,i
c1ccc(-c2nc(NCCCN3CCOCC3)c3ccccc3n2)cc1,i,i,51,i,i,i
COc1ccc(C(=O)Nc2ccc(NC(=O)c3cccs3)cn2)cc1,i,i,i,i,i,45.7
COc1cccc(NC(=O)c2ccccc2NS(C)(=O)=O)c1,i,i,i,i,i,i
Cc1ccc(-c2cc(C(=O)NCCCN3CCOCC3)c3ccccc3n2)cc1C,i,i,i,i,i,i
CCOC(=O)c1sc(NC(=O)c2cc(-c3ccccc3)nc3ccccc23)c(C#N)c1C,i,39,i,i,i,i
Cc1nc2c(C(=O)NCCC(C)C)c[nH]n2c(=O)c1Cc1ccccc1F,i,30,i,i,i,i
Cc1ccc(NS(=O)(=O)c2ccc3c(c2)NC(=O)C(C)C(=O)N3)c(Cl)c1 (centres undefined),i,i,i,i,i,i
SMILES,DNMT1 inh,NadD block,LMPTP block,STEP inh,Scp1 inh,SUMO1-SIM PPI
O=C(COc1ccc(/C=N/NC(=O)c2cc3ccccc3o2)cc1Cl)Nc1ccccc1,71.1,i,i,53.8,80.2,i
O=C(Cn1c(=O)[nH]c2ccccc2c1=O)N1CCN(c2cccc(Cl)c2)CC1,i,i,i,i,i,i
O=C(CCC(=O)N(CC(=O)NC1CCCCC1)Cc1ccco1)Nc1nccs1,i,i,i,i,i,i
COc1cccc(C2CC(c3cccs3)=NN2C(=O)CSc2nc3c(cnn3-c3ccc(F)cc3)c(=O)[nH]2)c1OC (centres undefined),i,39,i,i,i,i
CNC(=O)[C@@H]1C[C@H]1[C@@H](NC(=O)CNC(=O)OCc1ccccc1)c1ccccc1,nt,nt,nt,nt,i,nt
O=C(NC1CCCc2ccccc21)c1ccc(Cl)nc1 (centres undefined),i,i,i,i,i,i
O=C(CSc1ccccc1)NCc1cccnc1,i,i,i,i,i,i
